Experimental data published in ChEMBL document CHEMBL5046294, “Rational Design, Chemical Syntheses, and Biological Evaluations of Peripherally Selective Mu Opioid Receptor Ligands as Potential Opioid Induced Constipation Treatment” (J Med Chem, 2022).
The source made the active and inactive calls.

Legend:
[1] = tested on: Mus musculus; assay: Gastroprokinetic activity in Swiss Webster mouse assessed as stimulation of gastrointestinal motility by measuring time required to defecation of red fecal pellet at 10 mg/kg, po incubated for 5 mins followed by morphine addition at 5 mg/kg and measured after 20 mins by carmine red dye assay; format: functional; details: time 25 min
Outline: (§1)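 Male Swiss Webster mice, 5–6 per group, housed singly. Compound or vehicle given s.c. or by oral gavage 5 min before morphine (10 or 5 mg/kg) or vehicle. 20 min after morphine, 0.2 mL of 6% carmine red in 0.5% CMC given orally (time 0). Time to first red pellet recorded, 6-h cutoff. Dunnett-corrected one-way ANOVA.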

[2] = tested on: Mus musculus; assay: Reversal of morphine induced constipation in Swiss Webster mouse at 10 mg/kg, po for 5 mins followed by morphine addition at 5 mg/kg and measured after 20 mins by carmine red dye assay; format: functional; outline: as §1
[3] = target: T1, Kappa-type opioid receptor (Homo sapiens, UniProt P41145); assay: Antagonist activity at kappa opioid receptor (unknown origin) expressed in CHO cell membrane assessed as reduction in U50,488H -induced […]-GTPgammaS binding by measuring maximal efficacy incubated for 1.5 hrs by liquid scintillation counting method relative to control; format: functional, cell membranes
Outline: (§2)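 [³⁵S]GTPγS binding. Membranes (10 μg protein) from CHO cells expressing MOR, KOR or DOR. Buffer TME (50 mM Tris, 3 mM MgCl₂, 0.2 mM EGTA, pH 7.4) with 100 mM NaCl, 20 μM GDP and 0.1 nM [³⁵S]GTPγS. Test compound at varying concentrations. Incubation 1.5 h at 30 °C. Nonspecific binding with 20 μM unlabeled GTPγS. Reference full agonist at 3 μM: DAMGO (MOR), U50488H (KOR), SNC80 (DOR). Filtration, then scintillation counting. Duplicates, at least three repeats.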

[4] = target: T2, Delta-type opioid receptor (Homo sapiens, UniProt P41143); assay: Binding affinity to human delta opioid receptor in presence of SNC80 incubated for 1.5 hrs by competitive radioligand binding assay
Outline: (§3)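 Competition binding. Membranes (30 μg protein) from CHO cells with mouse MOR or KOR, or human DOR. Incubated with radioligand and varying test concentrations in TME buffer, pH 7.4, 1.5 h at 30 °C. Filtration harvest. Nonspecific binding defined with 5 μM naltrexone (MOR), U50,488 (KOR) or SNC80 (DOR). IC₅₀ by nonlinear regression, converted to Ki by Cheng-Prusoff. Selectivity ratios taken from these Ki values. At least three independent experiments.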

[5] = target: T3, Kappa-type opioid receptor (Mus musculus, UniProt P33534); assay: Binding affinity to mouse kappa opioid receptor expressed in CHO cells in presence of U50488 incubated for 1.5 hrs by competitive radioligand binding assay; format: cell-based; outline: as §3
[6] = target: T3, Kappa-type opioid receptor; assay: Antagonist activity at kappa opioid receptor (unknown origin) expressed in CHO cell membrane assessed as reduction in U50,488H-induced […]-GTPgammaS binding incubated for 1.5 hrs by liquid scintillation counting method; format: functional, cell membranes
[7] = tested on: Mus musculus; assay: Gastroprokinetic activity in Swiss Webster mouse assessed as stimulation of gastrointestinal motility by measuring time required to defecation of red fecal pellet at 10 mg/kg, po incubated for 5 mins followed by morphine addition at 10 mg/kg and measured after 20 mins by carmine red dye assay; format: functional; details: time 25 min; outline: as §1
[8] = target: T2, Delta-type opioid receptor; assay: Antagonist activity at human delta opioid receptor expressed in CHO cell membrane assessed as reduction in SNC80-induced […]-GTPgammaS binding by measuring maximal efficacy incubated for 1.5 hrs by liquid scintillation counting method relative to control; format: functional, cell membranes; outline: as §2
[9] = target: T4, Mu-type opioid receptor (Mus musculus, UniProt P42866); assay: Antagonist activity at mouse mu opioid receptor expressed in CHO cell membrane assessed as reduction in DAMGO-induced […]-GTPgammaS binding incubated for 1.5 hrs by liquid scintillation counting method; format: functional, cell membranes
[10] = tested on: Mus musculus; assay: Reversal of morphine induced constipation in Swiss Webster mouse at 10 mg/kg, po for 5 mins followed by morphine addition measured after 20 mins by carmine red dye assay relative to control; format: functional; details: time 25 min; outline: as §1
[11] = tested on: Mus musculus; assay: Antinociceptive activity against Swiss Webster mouse assessed as tail withdrawal latency from warm water by measuring maximum possible effect at 10 mg/kg, sc measured after 20 mins by warm water tail immersion assay; format: functional
Outline: (§4)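 Male Swiss Webster mice, 5–8 weeks, 25–35 g, 6 per group. Tail immersed (distal third) in water at 56 ± 0.1 °C. Mice included only with baseline latency 2–4 s. Compound 10 mg/kg s.c.; in the challenge arm it was given 5 min before morphine 10 mg/kg s.c. Latency read 20 min after injection, 10-s cutoff. %MPE = (test − control)/(10 − control) × 100. Dunnett-corrected one-way ANOVA.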

[12] = tested on: Mus musculus; assay: Antinociceptive activity against sc dosed Swiss Webster mouse model assessed as effect on morphine induced antinociception by measuring tail withdrawal latency from warm water incubated for 5 mins followed by morphine addition measured after 20 mins by warm water tail immersion assay; format: functional; details: for Activity: time 25.0 min; outline: as §4
[13] = tested on: Mus musculus; assay: Gastroprokinetic activity in Swiss Webster mouse assessed as stimulation of gastrointestinal motility by measuring time required to defecation of red fecal pellet at 10 mg/kg, sc incubated for 5 mins followed by morphine addition at 10 mg/kg and measured after 20 mins by carmine red dye assay; format: functional; details: time 25 min; outline: as §1
[14] = target: T4, Mu-type opioid receptor; assay: Binding affinity to mouse mu opioid receptor expressed in CHO cells in presence of naltrexone incubated for 1.5 hrs by competitive radioligand binding assay; format: cell-based; outline: as §3
[15] = target: T1, Kappa-type opioid receptor; assay: Displacement of [3H]-U69593 from human recombinant kappa opioid receptor by radioligand binding assay
[16] = target: Mu-type opioid receptor (Homo sapiens, UniProt P35372); assay: Antagonist activity at human recombinant mu opioid receptor assessed as reduction in DAMGO-induced […]-GTPgammaS binding; format: functional
[17] = target: T1, Kappa-type opioid receptor; assay: Antagonist activity at human recombinant kappa opioid receptor assessed as reduction in U50,488H-induced […]-GTPgammaS binding; format: functional
[18] = organism: Mus musculus; assay: Selectivity index, ratio of Ki for binding affinity to mouse kappa opioid receptor to Ki for binding affinity to mouse mu opioid receptor; outline: as §3
[19] = Selectivity index, ratio of Ki for binding affinity to human delta opioid receptor to Ki for binding affinity to mouse mu opioid receptor; outline: as §3
[20] = target: Mu-type opioid receptor (Mus musculus) (UniProt P42866); assay: Antagonist activity at mouse mu opioid receptor expressed in CHO cell membrane assessed as reduction in DAMGO-induced […]-GTPgammaS binding by measuring maximal efficacy incubated for 1.5 hrs by liquid scintillation counting method relative to control; format: functional, cell membranes; outline: as §2
[21] = tested on: Mus musculus; assay: Antinociceptive activity against Swiss Webster mouse assessed as tail withdrawal latency from warm water by measuring maximum possible effect at 10 mg/kg, sc incubated for 5 mins followed by morphine addition measured after 20 mins by warm water tail immersion assay; format: functional; details: time 25 min; outline: as §4
[22] = target: T2, Delta-type opioid receptor; assay: Antagonist activity at human delta opioid receptor expressed in CHO cell membrane assessed as reduction in SNC80-induced […]-GTPgammaS binding incubated for 1.5 hrs by liquid scintillation counting method; format: functional, cell membranes
[23] = tested on: Mus musculus; assay: Gastroprokinetic activity in Swiss Webster mouse assessed as stimulation of gastrointestinal motility by measuring time required to defecation of red fecal pellet at 10 mg/kg, po incubated for 20 mins by carmine red dye assay; format: functional
Outline: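 Male Swiss Webster mice (5–8 weeks, 25–35 g), singly caged, 5–6 per group. Compound or vehicle was given by oral gavage 5 min before s.c. morphine (10 or 5 mg/kg) or vehicle. Oral vehicle was also given to naïve and morphine groups. 20 min after morphine, mice received 0.2 mL of 6% carmine red in 0.5% CMC p.o. (time 0). Time to the first red pellet was recorded, with a 6 h cut-off. One-way ANOVA with Dunnett test.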

[24] = tested on: Mus musculus; assay: Gastroprokinetic activity in Swiss Webster mouse assessed as stimulation of gastrointestinal motility by measuring time required to defecation of red fecal pellet at 5 mg/kg, po incubated for 20 mins by carmine red dye assay; format: functional; outline: as §1
[25] = tested on: Mus musculus; assay: Gastroprokinetic activity in Swiss Webster mouse assessed as stimulation of gastrointestinal motility by measuring time required to defecation of red fecal pellet at 10 mg/kg, sc incubated for 20 mins by carmine red dye assay; format: functional
Outline: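 Male Swiss Webster mice (5–8 weeks, 25–35 g), singly caged, 5–6 per group. Compound or vehicle was given s.c. 5 min before morphine 10 mg/kg (or vehicle). 20 min after morphine, mice received 0.2 mL of 6% carmine red dye in 0.5% carboxymethyl cellulose orally, set as time 0. Latency to the first red fecal pellet was measured, with a 6 h cut-off. One-way ANOVA followed by Dunnett test.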

SMILES	Time [1] [min]	Ki [4] [nM]	Ki [5] [nM]	Time [7] [min]	EC50 [9] [nM]	Activity [10] [%]	Activity [11]	Activity [12]	Time [13] [min]	Ki [14] [nM]	Ratio Ki [18]	Ratio Ki [19]	Emax [20] [%]	other results
O=C(N[C@@H]1CC[C@@]2(O)[C@H]3Cc4ccc(O)c5c4[C@@]2(CCN3CC2CC2)[C@H]1O5)c1ccncc1	151													Activity ([2]; time 25.0 min): inactive
O=C(N[C@@H]1CC[C@@]2(O)[C@H]3Cc4ccc(O)c5c4[C@@]2(CCN3CC2CC2)[C@H]1O5)c1cnc[nH]1	27	209	18.8	71	1.15	38	inactive	inactive	137	0.58				Emax [3]: 9.03%; EC50 [6]: 11.7 nM; Emax [8]: 22.1%; Activity ([2]; time 25 min): 75%
C[N@+]1(CC2CC2)CC[C@]23c4c5ccc(O)c4O[C@H]2C(=O)CC[C@@]3(O)[C@H]1C5 [METHYLNALTREXONE]	111													Ki [15]: 32.1 nM; EC50 [16]: > 10000 nM; EC50 [17]: > 10000 nM; Activity ([2]; time 25.0 min): inactive
O=C(N[C@@H]1CC[C@@]2(O)[C@H]3Cc4ccc(O)c5c4[C@@]2(CCN3CC2CC2)[C@H]1O5)c1ncc[nH]1		146	4.8		1.74		inactive	inactive		0.44	11	335	7.5	MPE [21]: 32.7%
O=C(Cc1cn[nH]c1)N[C@@H]1CC[C@@]2(O)[C@H]3Cc4ccc(O)c5c4[C@@]2(CCN3CC2CC2)[C@H]1O5		66.6	13.9	69		40	inactive	inactive	174	0.17	82	390	22.2	
O=C(Cc1cc[nH]n1)N[C@H]1CC[C@@]2(O)[C@H]3Cc4ccc(O)c5c4[C@@]2(CCN3CC2CC2)[C@H]1O5		195	154	57	6.17		inactive	inactive	154	1.05				EC50 [22]: 20.5 nM; Emax ([3]; filed as antagonist): 49.9%; EC50 [6]: 99 nM; Emax ([8]; filed as antagonist): 69.3%
O=C(Cc1cn[nH]c1)N[C@H]1CC[C@@]2(O)[C@H]3Cc4ccc(O)c5c4[C@@]2(CCN3CC2CC2)[C@H]1O5		3440	104	70	8.17	39	inactive	inactive	172	0.88	118	3920	28.4	
CN1CC[C@]23c4c5ccc(O)c4O[C@H]2[C@@H](O)C=C[C@H]3[C@H]1C5 [MORPHINE]														Time [23]: 115 min; Time [24]: 105 min; Time [25]: 124 min
O=C(N[C@H]1CC[C@@]2(O)[C@H]3Cc4ccc(O)c5c4[C@@]2(CCN3CC2CC2)[C@H]1O5)c1ncc[nH]1		70.9	1.77		2.01		inactive			0.47	4	152	7.85	AD50 ([12]; time 25 min): 5.3 mg/kg; MPE [21]: 9.2%
O=C(Cc1ncc[nH]1)N[C@@H]1CC[C@@]2(O)[C@H]3Cc4ccc(O)c5c4[C@@]2(CCN3CC2CC2)[C@H]1O5		89.8	5.17		2.07		inactive	inactive		0.48	11	188	23.5	
